Results taken from ChEMBL document CHEMBL1158834, “Cytotoxic clerodane diterpenoids from Casearia membranacea” (2005).
Converted amounts (≈) assume the structure as drawn.

Key:
Type in all cases: functional
KB = assay: Cytotoxicity against human KB cells after 3 days by methylene blue staining; settings: 72 h, read-out: ED50 (the source's name)
Method in brief: (§1)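 Cells grown in RPMI-1640 at 37 °C, 5% CO2, seeded at 2880 cells/well for 3 h, then given sample (prepared at 1, 10, 40 and 100 µg/mL) for 3 days at 37 °C. Fixed in 10% formaldehyde/0.9% saline, stained with 1% methylene blue in 0.01 M borate, eluted with EtOH/0.1 M HCl, A650 read. ED50 is the concentration halving absorbance versus untreated cells.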

DLD-1 = assay: Cytotoxicity against human DLD1 cells after 3 days by methylene blue staining; settings: DLD-1, 72 h, read-out: ED50 (the source's name); method in brief: as §1
[1] = Cytotoxicity against human medulloblastoma cells after 3 days by methylene blue staining; settings: Medulloblastoma cell, 72 h, read-out: ED50 (the source's name); method in brief: as §1

Which EC50 (KB) does the source give for `C=CC(=C)CC[C@]1(C)[C@H]2C[C@H](OC(=O)C(C)CC)C=C3[C@H](OC(C)=O)O[C@H](OC(C)=O)[C@@]32[C@H](O)C[C@@H]1C` (relative stereo) here?
The EC50 was 3.6 µg/mL (≈ 6.94 µM).

And the EC50 (DLD-1)?
Its EC50 is 1.18 µg/mL (≈ 2.28 µM).

And the EC50 [1]?
Its EC50 is 1.93 µg/mL (≈ 3.72 µM).

With `C=CC(=C)CC[C@]1(C)[C@H]2C[C@H](OC(=O)C(C)CC)C=C3[C@H](OC(=O)CCC)O[C@H](OC(C)=O)[C@@]32[C@H](O)[C@H](OC(C)=O)[C@@H]1C` (stereo partly drawn) [CASEAMEMBRIN D] as the molecule, how does the EC50 (KB) read?
Its EC50 is 5.57 µg/mL (≈ 9.21 µM).

What about the EC50 (DLD-1) of the same molecule?
Its EC50 is 1.81 µg/mL (≈ 2.99 µM).

What about the EC50 [1] of the same molecule?
The EC50 was 2.42 µg/mL (≈ 4 µM).

Which EC50 (KB) does the source give for `C=CC(=C)CC[C@]1(C)[C@H]2C[C@H](OC(=O)C(C)CC)C=C3[C@H](OC(C)=O)O[C@H](OC(C)=O)[C@@]32[C@H](OC(=O)CCC)C[C@@H]1C` (stereo partly drawn) [CASEAMEMBRIN M] here?
The EC50 was 18.4 µg/mL (≈ 31.3 µM).

What about the EC50 (DLD-1) of the same molecule?
The EC50 was 14.2 µg/mL (≈ 24.1 µM).

And the EC50 [1]?
Its EC50 is 14.4 µg/mL (≈ 24.5 µM).

Which results are given for `C=CC(=C)CC[C@]1(C)[C@H]2C[C@H](OC(=O)CCC)C=C3[C@H](OC(C)=O)O[C@H](OC(C)=O)[C@@]32[C@H](O)[C@H](OC(C)=O)[C@@H]1C` [CASEAMEMBRIN N]?
EC50 (KB): 8.94 µg/mL (≈ 15.9 µM); EC50 (DLD-1): 4.37 µg/mL (≈ 7.77 µM); EC50 [1]: 3.27 µg/mL (≈ 5.81 µM)

Which results are given for `C=CC(=C)CC[C@]1(C)[C@H]2C[C@H](OC(=O)CC(C)C)C=C3[C@H](OC(C)=O)O[C@H](OC(C)=O)[C@@]32[C@H](O)[C@H](OC(C)=O)[C@@H]1C` [CASEAMEMBRIN O]?
EC50 (KB): 6.94 µg/mL (≈ 12 µM); EC50 (DLD-1): 2.54 µg/mL (≈ 4.4 µM); EC50 [1]: 1.94 µg/mL (≈ 3.36 µM)

Which results are given for `CO[C@@]12[C@H](COC(N)=O)C3=C(C(=O)C(C)=C(N)C3=O)N1C[C@@H]1N[C@@H]12` [MITOMYCIN]?
EC50 (KB): 0.13 µg/mL (≈ 0.389 µM); EC50 (DLD-1): 0.1 µg/mL (≈ 0.299 µM); EC50 [1]: 0.1 µg/mL (≈ 0.299 µM)
